Results reported in ChEMBL document CHEMBL3098068 (Eur J Med Chem, 2014).

How the values were obtained:
[1] = target: Aldo-keto reductase family 1 member B1 (Rattus norvegicus) (UniProt P07943); assay: Inhibition of rat kidney NADPH-dependent aldose reductase assessed as DL-glyceraldehyde conversion to glycerol at 1 uM preincubated for 20 mins followed by NADPH addition measured after 5 mins by UV-Visible spectrophotometric analysis relative to control
Outline: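 Enzyme source: supernatant of rat kidney homogenized in ice-cold 50 mM potassium phosphate pH 7.4, centrifuged 12,000 rpm 30 min, stored at -80 °C. Assay mix: 0.1 M potassium phosphate pH 6.2, DL-glyceraldehyde, lithium sulphate, mercaptoethanol. Compound (1 µM in DMSO) preincubated with enzyme 20 min at 37 °C. Blank without NADPH incubated 5 min at 37 °C. NADPH added to start. A340 decrease read. %inhibition = 100-[T/C]×100.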

[2] = target: Aldo-keto reductase family 1 member B1 (Rattus norvegicus) (UniProt P07943); assay: (§1) Inhibition of rat kidney NADPH-dependent aldose reductase assessed as DL-glyceraldehyde conversion to glycerol preincubated for 20 mins followed by NADPH addition measured after 5 mins by UV-Visible spectrophotometric analysis
[3] = target: Aldo-keto reductase family 1 member B1 (Rattus norvegicus, UniProt P07943); assay: as §1

SMILES | inhibition [1] [%] | inhibition [2] | IC50 [3] [nM]
CC(C)c1ccc(/C=C(C#N)/C=C2\SC(=S)N(c3ccc(C(=O)O)cc3)C2=O)cc1 | < 50 | – | –
COc1ccc(/C=C(C#N)/C=C2\SC(=S)N(c3ccc(CC(=O)O)cc3)C2=O)cc1 | < 50 | – | –
N#CC(=C\c1ccc(Br)cc1)/C=C1\SC(=S)N(CC(=O)O)C1=O | < 50 | – | –
Cc1ccc(/C=C(C#N)/C=C2\SC(=S)N(c3ccc(CC(=O)O)cc3)C2=O)cc1 | < 50 | – | –
CC(C)c1ccc(/C=C(C#N)/C=C2\SC(=S)N(c3ccc(CC(=O)O)cc3)C2=O)cc1 | < 50 | – | –
N#CC(=C\c1ccccc1)/C=C1\SC(=S)N(CC(=O)O)C1=O | > 50 | Dose-dependent effect | 750
N#CC(=C\c1cccc2ccccc12)/C=C1\SC(=S)N(CC(=O)O)C1=O | < 50 | – | –
N#CC(=C\c1ccc(Cl)cc1)/C=C1\SC(=S)N(CC(=O)O)C1=O | < 50 | – | –
Cc1ccc(/C=C(C#N)/C=C2\SC(=S)N(CC(=O)O)C2=O)cc1 | < 50 | – | –
N#CC(=C\c1ccccc1)/C=C1\SC(=S)N(c2ccc(C(=O)O)cc2)C1=O | > 50 | Dose-dependent effect | 220
COc1ccc(/C=C(C#N)/C=C2\SC(=S)N(c3ccc(C(=O)O)cc3)C2=O)cc1 | < 50 | – | –
N#CC(=C\c1ccccc1)/C=C1\SC(=S)NC1=O | < 50 | – | –
N#CC(=C\c1ccco1)/C=C1\SC(=S)N(c2ccc(C(=O)O)cc2)C1=O | < 50 | – | –
N#CC(=C\c1ccco1)/C=C1\SC(=S)NC1=O | < 50 | – | –
Cc1ccc(/C=C(C#N)/C=C2\SC(=S)N(c3ccc(C(=O)O)cc3)C2=O)cc1 | < 50 | – | –
N#CC(=C\c1cccs1)/C=C1\SC(=S)N(c2ccc(C(=O)O)cc2)C1=O | < 50 | – | –
CC(C)c1ccc(/C=C(C#N)/C=C2\SC(=S)NC2=O)cc1 | < 50 | – | –
N#CC(=C\c1ccccc1)/C=C1\SC(=S)N(c2ccc(CC(=O)O)cc2)C1=O | < 50 | – | –
CCc1ccc(/C=C(C#N)/C=C2\SC(=S)N(CC(=O)O)C2=O)cc1 | < 50 | – | –
N#CC(=C\c1ccc(Cl)cc1)/C=C1\SC(=S)NC1=O | < 50 | – | –
N#CC(=C\c1ccc(Cl)cc1)/C=C1\SC(=S)N(c2ccc(C(=O)O)cc2)C1=O | < 50 | – | –
CCc1ccc(/C=C(C#N)/C=C2\SC(=S)N(c3ccc(CC(=O)O)cc3)C2=O)cc1 | < 50 | – | –
N#CC(=C\c1ccc(F)cc1)/C=C1\SC(=S)N(CC(=O)O)C1=O | < 50 | – | –
N#CC(=C\c1ccc(F)cc1)/C=C1\SC(=S)N(c2ccc(C(=O)O)cc2)C1=O | < 50 | – | –
N#CC(=C\c1ccc(F)cc1)/C=C1\SC(=S)NC1=O | < 50 | – | –

Results, then the compound that gave them:

inhibition [1] [%] | inhibition [2] | IC50 [3] [nM] | SMILES
< 50 | – | – | COc1ccc(/C=C(C#N)/C=C2\SC(=S)NC2=O)cc1
< 50 | – | – | CCc1ccc(/C=C(C#N)/C=C2\SC(=S)N(c3ccc(C(=O)O)cc3)C2=O)cc1
< 50 | – | – | CCc1ccc(/C=C(C#N)/C=C2\SC(=S)NC2=O)cc1
< 50 | – | – | N#CC(=C\c1cccc2ccccc12)/C=C1\SC(=S)NC1=O
< 50 | – | – | N#CC(=C\c1cccs1)/C=C1\SC(=S)N(CC(=O)O)C1=O
< 50 | – | – | CC(C)c1ccc(/C=C(C#N)/C=C2\SC(=S)N(CC(=O)O)C2=O)cc1
< 50 | – | – | N#CC(=C\c1ccc(Br)cc1)/C=C1\SC(=S)NC1=O
> 50 | Dose-dependent effect | 690 | Cc1ccc(/C=C(C#N)/C=C2\SC(=S)NC2=O)cc1
< 50 | – | – | N#CC(=C\c1cccc2ccccc12)/C=C1\SC(=S)N(c2ccc(C(=O)O)cc2)C1=O
< 50 | – | – | COc1ccc(/C=C(C#N)/C=C2\SC(=S)N(CC(=O)O)C2=O)cc1
> 50 | Dose-dependent effect | 670 | N#CC(=C\c1ccco1)/C=C1\SC(=S)N(CC(=O)O)C1=O
< 50 | – | – | N#CC(=C\c1ccc(C(F)(F)F)cc1)/C=C1\SC(=S)N(CC(=O)O)C1=O
< 50 | – | – | N#CC(=C\c1ccc(Br)cc1)/C=C1\SC(=S)N(c2ccc(C(=O)O)cc2)C1=O
> 50 | Dose-dependent effect | 860 | N#CC(=C\c1cccs1)/C=C1\SC(=S)NC1=O
